ChEMBL document CHEMBL1177712, “Synthesis and characterization of in vitro and in vivo profiles of hydroxybupropion analogues: aids to smoking cessation” (J Med Chem, 2010)
Calls of active or inactive are those of the source.

Assays:
[1] = test system: Mus musculus; assay: Toxicity in sc dosed ICR mouse assessed occurrence of convulsion; assay type: organism-based; conditions: in vivo
[2] = target: Neuronal acetylcholine receptor; alpha4/beta2 (Homo sapiens, UniProt P17787+P43681); assay: Agonist activity at alpha4beta2 nicotinic receptor in human SH-EP1 cells assessed as induction of radiolabeled Rb+ influx at 0.005 to 100 uM by liquid scintillation counting; assay type: functional, cell-based
Method in brief: (§1)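 Cells were labelled with ⁸⁶Rb⁺ for at least 4 h, then exposed for 5 min in efflux buffer (pH 7.4) to test ligand alone at ~5 nM to 100 μM. The lines were TE671/RD (muscle α1β1γδ), SH-SY5Y (α3β4*) and transfected SH-EP1-hα4β2 or -hα4β4. Efflux was Cerenkov-counted. Non-specific efflux was subtracted, and results were normalized to specific efflux from carbamylcholine (1 mM; 3 mM for SH-SY5Y).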

[3] = test system: Mus musculus; assay: Smoke cessation activity in sc dosed ICR mouse assessed as inhibition of nicotine-induced antinociception administered 15 mins before nicotine challenge measured after 5 mins of nicotine infusion by hotplate assay; assay type: functional, organism-based
Method in brief: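 Male ICR mice (20–25 g) were pretreated with saline or test drug 15 min before nicotine at 2.5 mg/kg sc. They were tested 5 min later on a 55 °C hot plate (40 s cutoff), and the result was expressed as %MPE. AD₅₀ came from at least four doses, with at least 8 mice per dose.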

[4] = test system: Mus musculus; assay: Smoke cessation activity in sc dosed ICR mouse assessed as inhibition of nicotine-induced hypothermia administered 15 mins before nicotine challenge measured after 30 mins of nicotine infusion; assay type: functional, organism-based
Method in brief: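 Male ICR mice (20–25 g) were pretreated with test drug or saline 15 min before nicotine at 2.5 mg/kg sc. Rectal temperature was taken before and 30 min after nicotine, and the change was calculated. Room temperature was 21–24 °C. AD₅₀ came from at least four doses, with at least 8 mice per dose.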

[5] = test system: SH-EP1; assay: Selectivity ratio of IC50 for alpha4beta2 nicotinic receptor in human SH-EP1 cells to IC50 for IC50 for human NET; assay type: cell-based
[6] = target: T1, Neuronal acetylcholine receptor; alpha4/beta4 (Homo sapiens, UniProt P30926+P43681); assay: Agonist activity at alpha4beta4 nicotinic receptor in human SH-EP1 cells assessed as induction of radiolabeled Rb+ influx at 0.005 to 100 uM by liquid scintillation counting; assay type: functional, cell-based; method in brief: as §1
T1 sequence (P30926 whole entry, the tested form may be a part): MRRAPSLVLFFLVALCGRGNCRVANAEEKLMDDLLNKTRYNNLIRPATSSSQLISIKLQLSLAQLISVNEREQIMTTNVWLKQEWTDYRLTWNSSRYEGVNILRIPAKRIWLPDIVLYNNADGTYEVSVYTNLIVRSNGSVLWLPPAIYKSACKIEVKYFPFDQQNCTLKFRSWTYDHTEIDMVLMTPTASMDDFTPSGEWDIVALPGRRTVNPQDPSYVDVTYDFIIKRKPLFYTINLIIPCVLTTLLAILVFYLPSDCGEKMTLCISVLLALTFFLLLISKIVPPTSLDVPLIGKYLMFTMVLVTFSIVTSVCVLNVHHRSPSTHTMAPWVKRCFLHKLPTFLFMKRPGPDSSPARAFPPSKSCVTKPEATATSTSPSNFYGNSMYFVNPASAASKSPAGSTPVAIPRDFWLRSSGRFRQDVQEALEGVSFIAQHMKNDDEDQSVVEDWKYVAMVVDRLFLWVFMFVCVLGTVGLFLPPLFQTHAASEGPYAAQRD
T1 sequence (P43681 whole entry, the tested form may be a part): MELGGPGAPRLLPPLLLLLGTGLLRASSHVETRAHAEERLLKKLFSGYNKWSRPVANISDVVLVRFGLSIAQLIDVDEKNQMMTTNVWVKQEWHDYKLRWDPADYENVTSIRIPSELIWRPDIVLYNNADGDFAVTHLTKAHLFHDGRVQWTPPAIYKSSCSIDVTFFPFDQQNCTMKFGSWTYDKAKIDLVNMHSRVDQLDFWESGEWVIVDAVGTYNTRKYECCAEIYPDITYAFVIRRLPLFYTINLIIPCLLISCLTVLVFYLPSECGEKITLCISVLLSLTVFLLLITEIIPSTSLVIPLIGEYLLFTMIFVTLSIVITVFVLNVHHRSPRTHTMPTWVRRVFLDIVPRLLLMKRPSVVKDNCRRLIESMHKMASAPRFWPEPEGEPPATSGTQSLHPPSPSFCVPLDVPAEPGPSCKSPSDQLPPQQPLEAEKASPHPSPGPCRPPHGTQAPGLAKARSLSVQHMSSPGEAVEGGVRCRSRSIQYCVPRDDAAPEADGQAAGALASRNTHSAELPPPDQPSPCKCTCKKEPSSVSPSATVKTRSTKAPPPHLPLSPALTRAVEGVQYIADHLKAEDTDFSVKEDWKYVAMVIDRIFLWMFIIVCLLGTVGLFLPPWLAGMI

[7] = test system: Mus musculus; assay: Smoke cessation activity in sc dosed ICR mouse assessed as inhibition of nicotine-induced increase in locomotor activity administered 15 mins before nicotine challenge measured after 5 mins of nicotine infusion; assay type: functional, organism-based
[8] = test system: Mus musculus; assay: Toxicity in sc dosed ICR mouse assessed occurrence of sedation; assay type: organism-based; conditions: in vivo
[9] = test system: SH-SY5Y; assay: Selectivity ratio of IC50 for alpha3beta4 nicotinic receptor in human SH-SY5Y cells to IC50 for IC50 for human NET; assay type: cell-based
[10] = test system: Mus musculus; assay: Smoke cessation activity in sc dosed ICR mouse assessed as inhibition of nicotine-induced antinociception administered 15 mins before nicotine challenge measured after 5 mins of nicotine infusion by tail-flick assay; assay type: functional, organism-based
Method in brief: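 Radiant-heat tail-flick latency was read 5 min later (10 s cutoff; baseline 2–4 s) and expressed as %MPE. AD₅₀ came from at least four doses, with at least 8 mice per dose.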

[11] = target: T1, Neuronal acetylcholine receptor; alpha4/beta4; assay: Antagonist activity at alpha4beta4 nicotinic receptor in human SH-EP1 cells assessed as inhibition varbamylcholine-induced radiolabeled Rb+ influx at by liquid scintillation counting; assay type: functional, cell-based
Method in brief: (§2)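 ⁸⁶Rb⁺-loaded human cells were given a 5-min efflux with carbamylcholine at EC₈₀–EC₉₀ plus graded test ligand. Non-specific efflux, taken with 100 μM mecamylamine or buffer, was subtracted. IC₅₀ came from a Hill fit of three independent experiments, with SEM given as a multiplication factor.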

[12] = target: Acetylcholine receptor; alpha1/beta1/delta/gamma (Homo sapiens, UniProt P02708+P07510+P11230+Q07001); assay: Antagonist activity at alpha-1-beta-1-gamma-delta nicotinic receptor in human TE671 cells assessed as inhibition varbamylcholine-induced radiolabeled Rb+ influx at by liquid scintillation counting; assay type: functional, cell-based, TE-671; method in brief: as §2
Sequence of Acetylcholine receptor; alpha1/beta1/delta/gamma (P02708 whole entry): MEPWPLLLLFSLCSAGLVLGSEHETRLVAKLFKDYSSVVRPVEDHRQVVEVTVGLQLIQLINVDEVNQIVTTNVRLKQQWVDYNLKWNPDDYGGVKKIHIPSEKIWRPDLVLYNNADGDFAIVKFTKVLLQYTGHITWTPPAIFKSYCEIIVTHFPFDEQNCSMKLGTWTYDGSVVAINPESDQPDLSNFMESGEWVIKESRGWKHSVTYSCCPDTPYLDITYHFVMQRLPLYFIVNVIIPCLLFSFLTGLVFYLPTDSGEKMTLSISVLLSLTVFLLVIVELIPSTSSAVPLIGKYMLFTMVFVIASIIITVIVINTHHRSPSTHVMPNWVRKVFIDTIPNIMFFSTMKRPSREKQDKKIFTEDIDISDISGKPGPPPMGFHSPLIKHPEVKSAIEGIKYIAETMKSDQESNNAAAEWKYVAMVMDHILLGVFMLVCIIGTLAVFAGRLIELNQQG
Sequence of Acetylcholine receptor; alpha1/beta1/delta/gamma (P07510 whole entry): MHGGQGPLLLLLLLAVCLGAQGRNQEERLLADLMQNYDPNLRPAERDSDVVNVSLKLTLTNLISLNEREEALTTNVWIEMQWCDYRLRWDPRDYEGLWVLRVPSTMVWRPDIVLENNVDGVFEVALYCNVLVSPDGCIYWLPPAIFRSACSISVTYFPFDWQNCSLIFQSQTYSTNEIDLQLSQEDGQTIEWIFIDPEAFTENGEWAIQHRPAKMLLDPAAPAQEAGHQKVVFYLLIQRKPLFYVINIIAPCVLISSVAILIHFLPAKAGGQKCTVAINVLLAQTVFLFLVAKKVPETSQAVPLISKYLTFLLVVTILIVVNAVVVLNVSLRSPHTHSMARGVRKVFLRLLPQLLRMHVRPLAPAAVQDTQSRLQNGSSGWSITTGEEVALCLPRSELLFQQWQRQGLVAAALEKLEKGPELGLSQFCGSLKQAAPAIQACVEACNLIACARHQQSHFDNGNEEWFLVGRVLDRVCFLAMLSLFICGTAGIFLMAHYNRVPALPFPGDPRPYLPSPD
Sequence of Acetylcholine receptor; alpha1/beta1/delta/gamma (P11230 whole entry): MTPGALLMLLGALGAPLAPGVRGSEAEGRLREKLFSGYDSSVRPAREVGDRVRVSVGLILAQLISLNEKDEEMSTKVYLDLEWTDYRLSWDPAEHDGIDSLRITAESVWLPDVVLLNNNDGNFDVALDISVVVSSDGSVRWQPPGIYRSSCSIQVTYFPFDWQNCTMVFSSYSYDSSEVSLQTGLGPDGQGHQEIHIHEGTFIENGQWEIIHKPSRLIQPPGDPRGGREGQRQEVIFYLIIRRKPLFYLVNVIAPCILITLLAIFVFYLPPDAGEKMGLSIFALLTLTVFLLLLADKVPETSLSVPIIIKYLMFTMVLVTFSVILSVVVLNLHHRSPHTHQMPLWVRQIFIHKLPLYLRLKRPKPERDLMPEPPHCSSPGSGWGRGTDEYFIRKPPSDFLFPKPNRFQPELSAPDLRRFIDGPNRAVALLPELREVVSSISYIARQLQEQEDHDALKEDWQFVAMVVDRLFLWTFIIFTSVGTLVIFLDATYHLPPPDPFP
Sequence of Acetylcholine receptor; alpha1/beta1/delta/gamma (Q07001 whole entry): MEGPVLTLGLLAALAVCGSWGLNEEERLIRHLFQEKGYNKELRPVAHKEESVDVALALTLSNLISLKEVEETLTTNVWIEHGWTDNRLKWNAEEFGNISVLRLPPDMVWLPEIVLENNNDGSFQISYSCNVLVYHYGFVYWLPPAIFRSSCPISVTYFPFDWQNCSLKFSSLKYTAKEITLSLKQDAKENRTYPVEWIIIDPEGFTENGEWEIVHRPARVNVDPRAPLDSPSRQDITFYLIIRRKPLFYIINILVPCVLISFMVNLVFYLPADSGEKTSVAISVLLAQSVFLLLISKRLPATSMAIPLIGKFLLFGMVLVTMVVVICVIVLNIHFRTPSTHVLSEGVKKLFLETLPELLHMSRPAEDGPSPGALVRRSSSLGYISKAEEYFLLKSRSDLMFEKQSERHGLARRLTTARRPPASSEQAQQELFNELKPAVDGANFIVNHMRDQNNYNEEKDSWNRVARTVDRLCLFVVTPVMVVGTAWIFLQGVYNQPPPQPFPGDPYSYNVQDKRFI

SMILES | Activity [1] | Activity [2] | IC50 [3] [mg/kg] | IC50 [4] [mg/kg] | Ratio IC50 [5] | Activity [6] | IC50 [7] [mg/kg] | Activity [8] | Ratio IC50 [9] | IC50 [10] [mg/kg] | IC50 [11] [µM] | IC50 [12] [µM]
CC1NC(C)(C)COC1(O)c1ccc(Cl)c(Cl)c1 (racemic) | Non-toxic | inactive | > 15 | > 15 | 175 | inactive | > 15 | Non-toxic | 23 | 8.8 |  | 
C[C@@H]1NC(C)(C)CO[C@@]1(O)c1ccc(F)c(F)c1 | Non-toxic | inactive | > 15 | > 15 |  | inactive | > 15 | Non-toxic |  | 0.006 | > 100 | 
CC1NC(C)(C)COC1(O)c1cc(Cl)cc(Cl)c1 (racemic) | Non-toxic | inactive | > 15 | > 15 | 4.5 | inactive | 1.9 | Non-toxic |  | > 15 |  | 
C[C@H]1NC(C)(C)CO[C@]1(O)c1cccc(Cl)c1 | Non-toxic |  | 10.3 | > 15 |  |  | > 15 | Non-toxic |  | 2.5 |  | 
CC(NC(C)(C)C)C(=O)c1cccc(Cl)c1 (racemic) [BUPROPION] | Non-toxic |  | 15 | 9.2 |  |  |  | Non-toxic |  |  |  | 
C[C@@H]1N(C)C(C)(C)CO[C@@]1(O)c1cccc(Cl)c1 | Non-toxic | inactive | > 15 | > 15 |  | inactive | > 15 | Non-toxic |  | 0.016 |  | 
C[C@@H]1NC(C)(C)CO[C@@]1(O)c1cccc(F)c1 | Non-toxic | inactive | 8.6 | 4.4 | 1.7 | inactive | > 15 | Non-toxic |  | 0.012 | > 100 | > 100
C[C@@H]1NC(C)(C)CO[C@@]1(O)c1cccc(Cl)c1 [RADAFAXINE] | Non-toxic |  | 1 |  |  |  | 0.9 | Non-toxic |  | 0.2 |  | 
C[C@@H]1N(C)C(C)(C)CO[C@@]1(O)c1ccc(Cl)cc1 | Non-toxic | inactive | > 15 | > 15 |  | inactive | > 15 | Non-toxic |  | 0.32 |  | 
C[C@@H]1NC(C)(C)CO[C@@]1(O)c1ccc(Cl)cc1 | Non-toxic | inactive | > 15 | > 15 |  | inactive | > 15 | Non-toxic |  | 0.019 |  | 
CC1NC(C)(C)COC1(O)c1cccnc1 (racemic) | Non-toxic | inactive |  |  |  | inactive |  | Non-toxic |  |  | > 100 | > 100
C[C@@H]1NC(C)(C)CO[C@@]1(O)c1cccc([N+](=O)[O-])c1 | Non-toxic | inactive | > 15 | 4.7 | 4 | inactive | > 15 | Non-toxic |  | 4.9 |  | 
